# NPY Y2 blocker: antagonists of human neuropeptide Y receptor Y2. P49146. NPY-Y2 expressing cells, antagonist mode. inhibition, % at 2.7 µM. 140,000 tested, 0.99% active; in the data active = inhibition above about 17%;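 also: 0% = vehicle with agonist challenge and 100% = reference antagonist with challenge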
# NPY Y1 blocker: NPY-Y1 (human) receptor antagonism. P25929. HEK293-CNG Y1 cells, membrane potential fluorescence; NPY at EC95, then isoproterenol. inhibition, % at 3.6 µM. 200,000 tested, 1% active. AID 1040;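 active = inhibition above the campaign mean inhibition of all tested compounds plus 3 SD, cut at about 20% in these data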;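 also: 0% = DMSO wells given NPY plus isoproterenol and 100% = isoproterenol alone without NPY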
#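 Material: HEK293 Y1/CNG channel cell line | Also added: NPY (25 nM), isoproterenol (1 µM), Ro 20-1724 (25 µM) | Compound: One concentration, 3.6 µM, in 0.4% DMSO | Schedule: 3 h dye uptake, 1 h room-temperature compound, 45 min post-isoproterenol | Signal: Membrane-potential fluorescent dye readout | Read-out: % inhibition of NPY effect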
# S1P4 antagonist: human S1P4 receptor antagonism. AID 1510. 220,000 tested, 0.26% active. O95977. S1P4-expressing cells, antagonist mode, reporter read-out. inhibition, % at 4.98 µM; in the data active = inhibition above about 29%;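 also: 0% = wells stimulated with agonist and 100% = vehicle wells without agonist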
# Target sequence (O95977 whole entry, looked up): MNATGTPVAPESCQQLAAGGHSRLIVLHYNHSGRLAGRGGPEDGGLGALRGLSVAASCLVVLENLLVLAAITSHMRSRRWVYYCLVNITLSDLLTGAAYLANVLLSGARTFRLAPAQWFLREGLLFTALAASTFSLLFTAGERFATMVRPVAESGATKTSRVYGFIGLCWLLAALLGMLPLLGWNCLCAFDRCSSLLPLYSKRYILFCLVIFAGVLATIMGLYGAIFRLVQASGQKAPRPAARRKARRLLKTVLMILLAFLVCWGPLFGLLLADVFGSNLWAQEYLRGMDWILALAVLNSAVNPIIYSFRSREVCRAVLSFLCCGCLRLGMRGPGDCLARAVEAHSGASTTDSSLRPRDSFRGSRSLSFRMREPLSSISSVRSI
# NPY2 pot ag: potentiates or activates human NPY-Y2 receptor | P49146 | cells expressing NPY-Y2, potentiator/agonist read-out | 220,000 tested, 0.45% active | AID 1359 | activation, % at 3.6 µM; in the data active = activation above about 27%;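 also: cells stimulated with NPY near EC25 plus isoproterenol at EC100; 0% = vehicle plus submaximal agonist and 100% = vehicle plus saturating agonist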
# NPY-Y1 PAM-ag: human NPY-Y1 potentiation or agonism, primary screen. P25929. 220,000 tested, 0.37% active. activation, % at 3.6 µM. NPY-Y1 expressing cells, potentiator/agonist activation; in the data active = activation above about 33%, passing the limit was not always enough;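 also: cells stimulated with NPY at EC10 then isoproterenol at EC100; 0% = low agonist plus stimulus and 100% = saturating agonist plus stimulus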
# S1P4 agonist: human S1P4 receptor agonism | S1P4-expressing cell line, agonist reporter assay | 220,000 tested, 0.35% active | O95977 | activation, % at 4.98 µM; in the data active = activation above about 11%;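 also: 0% = DMSO vehicle and 100% = reference agonist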
# The depositor's hits bear a star; . = not tested or not shown. Compounds with a hit are over-represented: about 2.4% of the library has one in this group of screens.
SMILES,NPY Y2 blocker,NPY Y1 blocker,S1P4 antagonist,NPY2 pot ag,NPY-Y1 PAM-ag,S1P4 agonist
CCOC(=O)c1cnc2ccc(OCC)cc2c1NCc1ccccc1,66*,70*,-9,-67,-199,1
Cc1nc(/C(=N/O)C(N)=O)cs1,.,.,3,3,17,0
O=C(COC(=O)c1cc(-c2ccccc2)nc2ccccc12)Nc1ccc2c(c1)OCO2,1,0,-7,-11,-4,2
CC1CCCc2sc3nc(NCc4ccco4)n4ncnc4c3c21 (centres undefined),28*,39*,-4,-38,-25,0
O=C(COc1ccccc1)N1CCc2ccccc21,2,0,5,-3,24,0
OC(CNCCC(c1ccccc1)c1ccccc1)COc1ccccc1 (centres undefined),.,-9,11,89*,96*,0
C/C(=N\NC(=O)c1ccc(N2CCCC2=O)cc1)c1ccncc1,.,.,-14,6,10,1
Cc1[nH]c2ccccc2c1/C=N/Nc1ccc([N+](=O)[O-])cc1,-9,-15,-9,56*,65*,-2
O=c1oc(Nc2cccc(F)c2)nc2ccccc12,2,3,-26,-11,12,2
COc1ccc2ccccc2c1/C=N/O,5,5,12,7,-2,-1
N#Cc1c(C(F)(F)F)cc(-c2ccc(F)cc2)nc1SCC(=O)O,.,1,17,-16,-24,2
CCC(C)(C)n1nnnc1C(c1ccccc1)N1CCN(Cc2ccccc2)CC1 (centres undefined),.,11,-16,-14,-4,2
CC(C)N1CCC(N2CCN(C3CCCCCC3)CC2CCO)CC1 (centres undefined),.,-2,-8,-8,-3,2
Cc1ccccc1NC1C=CS(=O)(=O)C1 (centres undefined),0,1,0,107*,22,0
c1ccc(-c2ccccc2OCCCN2CCCC2)cc1,6,17,-4,1,-1,0
Cc1ccc(NC(=O)C(=O)NCC2CCCO2)cc1C (centres undefined),.,-1,-6,-3,1,0
COc1ccc(/C(C)=N/NC(=O)c2ccccc2OCc2ccccc2)c(OC)c1,.,15,3,-40,-32,-1
CCS(=O)(=O)Nc1ccc(C2=NN(C(=O)c3ccco3)C(c3cccc(F)c3)C2)cc1 (centres undefined),.,-6,-6,35*,35,-1
COc1ccc(N2CC(C(=O)OCC(=O)NCc3ccccc3)CC2=O)cc1 (centres undefined),3,3,1,-16,10,1
Cc1ccc(NC2=C/C(=N\S(=O)(=O)c3cccs3)c3ccccc3C2=O)c(C)c1,-9,-15,-9,62*,48*,-1
Cn1nc(C(=O)Nc2ccc(S(=O)(=O)Nc3ncccn3)cc2)ccc1=O,.,.,-10,8,-11,0
O=C(CCl)NC1(C(F)(F)F)C(=O)Nc2c1c(=O)[nH]c(=O)n2-c1ccccc1 (centres undefined),.,.,-3,-7,3,2
CCOC(=O)N1CCN(CC(O)COc2ccc(C)cc2C(C)(C)C)CC1 (centres undefined),1,-11,-13,61*,77*,0
Fc1ccc(C(c2nnnn2Cc2cccs2)N2CCN(C3CCCC3)CC2)cc1 (centres undefined),14,7,-15,-11,-4,-1
Cn1cnc(S(=O)(=O)Nc2cc(-c3ccc(Cl)cc3)nn2C)c1,.,.,10,6,-10,0
SMILES,NPY Y2 blocker,NPY Y1 blocker,S1P4 antagonist,NPY2 pot ag,NPY-Y1 PAM-ag,S1P4 agonist
O=C1OCCN1C(=O)[C@H]1[C@H](c2ccc([N+](=O)[O-])cc2)C(c2cccc(Cl)c2)=NN1c1ccccc1,-1,-7,15,31*,29,0
CN(C)S(=O)(=O)N1CCC(c2ccc(F)cc2)C(COc2ccc3c(c2)OCO3)C1 (centres undefined),28*,44*,-19,-21,-17,1
O=C(COc1ccc2ccccc2c1CN1CCOCC1)N1CCc2ccccc21,28*,22*,8,26,16,0
Cc1cccc(Oc2nc(CN3CCOCC3)nc3sc4c(c23)CCCC4)c1,29*,20*,-1,-3,-22,1
CC(=O)N(Cc1cccs1)Cc1cc2cc(C)c(C)cc2nc1Cl,.,-2,-13,-21,-15,1
O=C(NCc1ccc(F)cc1)c1ccc(S(=O)(=O)Nc2cccc(C(F)(F)F)c2)cc1,-1,-10,-6,37*,48*,1
COc1ccc(C2CC(c3ccccc3)=NN2C(=O)COC(=O)c2cc(S(=O)(=O)N3CCOCC3)ccc2F)cc1 (centres undefined),1,6,-8,3,-33,2
COc1ccccc1N(Cc1ccccc1)S(=O)(=O)c1cc(C(=O)O)ccc1Cl,.,1,7,-7,-5,-1
Nc1nc(Nc2cccc(F)c2)nc2ccccc12,-1,-3,-7,43*,42*,0
CCc1ccc(-c2nc(CN3CCC(C(=O)NCc4ccccc4OC)CC3)c(C)o2)cc1,18*,21*,6,-17,-58,-4
CCOc1ccccc1NC(=O)c1ccccc1-c1nc(-c2ccccc2)no1,18*,25*,-8,-40,-80,0
N#C/C(=C\c1c[nH]c2ccccc12)c1nnc2n1CCCCC2,1,2,-35,8,-2,3
COc1ccc(-n2nnc3c(=O)n(Cc4cc(C)ccc4C)cnc32)cc1,3,9,-35,-9,-12,1
CCOC(=O)C1=C(C)N(CC(C)C)C(=O)C1,.,-1,12,-5,15,1
CCCOc1ccc(Cc2c(Cl)nc(SC)nc2N(C)C)cc1,26*,22*,-9,-14,-54,1
Cc1noc(C)c1C(=O)OCC(=O)Nc1cc(Cl)ccc1Oc1ccccc1,22*,23*,-6,-16,-20,-2
CCCc1nc2oc3ccccc3c(=O)c2c(=O)n1CCCOC,.,.,2,-9,-12,0
C=CCc1ccccc1OCC(O)CN1CCN(c2ccc(OC)cc2)CC1 (centres undefined),4,-15,3,80*,91*,1
CC(CNCc1ccc2c(c1)OCO2)NCc1ccc2c(c1)OCO2 (centres undefined),19*,24*,-21,-20,-37,-1
Cc1ccccc1Nc1c(-c2ccncc2)nc2ccc(Cl)cn12,.,-6,-6,45*,54*,2
O=C(NCCC1=CCCCC1)C(c1ccccc1)c1ccccc1,12,28*,-8,5,-8,-1
O=C(CSc1nc2[nH]ncc2c(=O)[nH]1)N1CCCCC1,2,6,-13,-4,-1,1

# Assay outcomes: PubChem BioAssay, The Scripps Research Institute Molecular Screening Center
